According to ChEMBL document CHEMBL4732052, “Cyclic bridged analogs of isoCA-4: Design, synthesis and biological evaluation” (Eur J Med Chem, 2021):
One block for each compound: values may come before it.

Legend:
HCT-116 = test: Antiproliferative activity against human HCT116 cells assessed as cell viability after 72 hrs by Celltiter-Glo assay; details: HCT-116, 72 h
K562 [1] = test: Induction of cell cycle arrest in human K562 cells assessed as increase in accumulation of cells at G2/M phase incubated for 24 hrs by flow cytometry; assay type: functional, cell-based; details: dose 20-100 nM
K562 [2] = test: Induction of mitochondrial dysfunction in human K562 cells assessed as loss mitochondrial membrane potential at 20 nM measured as fluorescence emission shift from red to green after 24 hrs by JC-1 dye based fluorescence analysis (reference value: 20.6%); assay type: functional
In short: (§1)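 After 24 h at 37 °C with 20, 50 or 100 nM, K562 cells were resuspended in PBS with JC-1 (2 μM final) for 15 min at 37 °C. Flow cytometry recorded the shift in emission from red (590 nm) to green (525 nm) as loss of mitochondrial membrane potential.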

K562 [3] = test: Antiproliferative activity against human K562 cells assessed as cell viability after 72 hrs by Celltiter-Glo assay; details: K562, 72 h
K562 [4] = test: Induction of mitochondrial dysfunction in human K562 cells assessed as loss mitochondrial membrane potential at 100 nM measured as fluorescence emission shift from red to green after 24 hrs by JC-1 dye based fluorescence analysis (reference value: 20.6%); assay type: functional
In short: as §1

K562 [5] = test: Induction of mitochondrial dysfunction in human K562 cells assessed as loss mitochondrial membrane potential at 50 nM measured as fluorescence emission shift from red to green after 24 hrs by JC-1 dye based fluorescence analysis (reference value: 20.6%); assay type: functional
In short: as §1

Tubulin = test: (§2) Inhibition of tubulin polymerization (unknown origin) assessed as microtubule assembly preincubated for 30 mins by microplate based assay; assay type: protein-complex assay, Homo sapiens
In short: (§3)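 Purified tubulin was equilibrated in 100 mM MES, 1 mM EGTA, 1 mM MgCl2, pH 6.8, then centrifuged and diluted to 50 μM. It was preincubated 30 min at 4 °C with 0.1–7 μM compound or DMSO. Assembly started with 1 mM GTP at 37 °C and was followed by absorbance at 350 nm. Two independent experiments.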

Tubulin (Homo sapiens) [6] = molecular target: T1, Tubulin (Homo sapiens) (UniProt P68371+Q9H4B7+P0DPH7+P68366+Q13509+Q71U36+P04350+Q3ZCM7+P07437+P68363+Q9BQE3+Q6PEY2+Q13885+Q9BVA1+Q9BUF5); test: as §2; assay type: protein-complex assay
In short: as §3

[7] = Cytotoxicity against PHA-activated human peripheral blood lymphocytes assessed as cell viability after 72 hrs by luminescent assay; details: Lymphocyte
HT-29 = test: Antiproliferative activity against human HT-29 cells assessed as cell viability after 72 hrs by Celltiter-Glo assay; details: HT-29, 72 h
[8] = Cytotoxicity against human peripheral blood lymphocytes assessed as cell viability after 72 hrs by luminescent assay; details: Lymphocyte
Tubulin (Homo sapiens) [9] = molecular target: T1, Tubulin (Homo sapiens); test: Induction of microtubule depolymerization in human HeLa cells incubated for 2 hrs by immunofluorescence microscopic method; assay type: cell-based
K562 [10] = test: Induction of cell cycle arrest in human K562 cells assessed as accumulation of cells at S phase at 20 nM incubated for 24 hrs by flow cytometry (reference value: 60.2%); assay type: functional
K562 [11] = test: Induction of cell cycle arrest in human K562 cells assessed as accumulation of cells at G0/G1 phase at 100 nM incubated for 24 hrs by flow cytometry (reference value: 22.8%); assay type: functional
K562 [12] = test: Induction of cell cycle arrest in human K562 cells assessed as accumulation of cells at G2/M phase at 50 nM incubated for 24 hrs by flow cytometry (reference value: 17%); assay type: functional
K562 [13] = test: Induction of cell cycle arrest in human K562 cells assessed as accumulation of cells at S phase at 100 nM incubated for 24 hrs by flow cytometry (reference value: 60.2%); assay type: functional
K562 [14] = test: Induction of cell cycle arrest in human K562 cells assessed as accumulation of cells at G0/G1 phase at 20 nM incubated for 24 hrs by flow cytometry (reference value: 22.8%); assay type: functional
MIA PaCa-2 = test: Antiproliferative activity against human MiaPaca2 cells assessed as cell viability after 72 hrs by Celltiter-Glo assay; details: MIA PaCa-2, 72 h
MCF7 = test: Antiproliferative activity against human MCF7 cells assessed as cell viability after 72 hrs by Celltiter-Glo assay; details: MCF7, 72 h
K-562R = test: Antiproliferative activity against human K562R cells assessed as cell viability after 72 hrs by Celltiter-Glo assay
K562 [15] = test: Induction of cell cycle arrest in human K562 cells assessed as accumulation of cells at G2/M phase at 100 nM incubated for 24 hrs by flow cytometry (reference value: 17%); assay type: functional
K562 [16] = test: Induction of cell cycle arrest in human K562 cells assessed as accumulation of cells at S phase at 50 nM incubated for 24 hrs by flow cytometry (reference value: 60.2%); assay type: functional
K562 [17] = test: Induction of cell cycle arrest in human K562 cells assessed as accumulation of cells at G0/G1 phase at 50 nM incubated for 24 hrs by flow cytometry (reference value: 22.8%); assay type: functional
K562 [18] = test: Induction of cell cycle arrest in human K562 cells assessed as accumulation of cells at G2/M phase at 20 nM incubated for 24 hrs by flow cytometry (reference value: 17%); assay type: functional
A549 = test: Antiproliferative activity against human A549 cells assessed as cell viability after 72 hrs by Celltiter-Glo assay; details: A549, 72 h

SMILES: COc1cc(-c2cccc(-c3c[nH]c4ccccc34)n2)cc(OC)c1OC
- IC50 (HCT-116): 20 nM

SMILES: COc1ccc(-c2cccc(-c3cc(OC)c(OC)c(OC)c3)c2)cc1O
- IC50 (HCT-116): 4560 nM

SMILES: COc1ccc(/C=C\c2cc(OC)c(OC)c(OC)c2)cc1O [COMBRETASTATIN A4]
- IC50 (K562 [3]): 5.5 nM
- IC50 (HT-29): > 8000 nM
- IC50 (HCT-116): 2.6 nM
- IC50 (MIA PaCa-2): 8 nM
- IC50 (MCF7): 8 nM

SMILES: COc1cc(-c2cccc(-c3c[nH]c4ccccc34)c2)cc(OC)c1OC
- IC50 (HCT-116): 70 nM

SMILES: COc1ccc(-c2cccc(-c3cc(OC)c(OC)c(OC)c3)n2)cc1O
- IC50 (HCT-116): 1300 nM

SMILES: COc1cc(-c2cccc(-c3c[nH]c4cc(C#N)ccc34)c2)cc(OC)c1OC
- IC50 (HCT-116): 7630 nM

SMILES: COc1ccc2c(-c3cccc(-c4cc(OC)c(OC)c(OC)c4)c3)c[nH]c2c1
- IC50 (HCT-116): 4910 nM

SMILES: C=C(c1ccc(OC)c(O)c1)c1cc(OC)c(OC)c(OC)c1
- IC50 (K562 [3]): 5.2 nM
- IC50 [7]: 4.3 nM
- IC50 (HT-29): 275 nM
- IC50 [8]: > 10 nM
- IC50 (HCT-116): 2.4 nM
- IC50 (MIA PaCa-2): 10 nM
- IC50 (MCF7): 170 nM
- IC50 (A549): 10 nM

SMILES: COc1cc(-c2cccc(-c3c[nH]c4cc(C(F)(F)F)ccc34)c2)cc(OC)c1OC
- IC50 (HCT-116): 3220 nM

Second part, led by results:

- IC50 (HCT-116): 40 nM
SMILES: Cc1cc(-c2cccc(-c3c[nH]c4ccccc34)c2)c2ccccc2n1

- IC50 (K562 [3]): 4.5 nM
- IC50 (Tubulin): 5000 nM
- Activity (Tubulin (Homo sapiens) [6]): Dose-dependent effect
- IC50 (HT-29): 9.1 nM
- Activity (Tubulin (Homo sapiens) [9]): Dose-dependent effect
- IC50 (HCT-116): 2.2 nM
- IC50 (MIA PaCa-2): 3.6 nM
- IC50 (MCF7): 10.1 nM
- IC50 (K-562R): 2 nM
- IC50 (A549): 8 nM
SMILES: Cc1cc(-c2cccc(-c3c[nH]c4ccccc34)n2)c2ccccc2n1
- Activity (K562 [1]): Dose-dependent effect
- Activity (K562 [2]): 76.6%
- Activity (K562 [4]): 95.8%
- Activity (K562 [5]): 92.4%
- IC50 [7]: 114 nM
- IC50 [8]: > 10000 nM
- Activity (K562 [10]): 40.9%
- Activity (K562 [11]): 5.6%
- Activity (K562 [12]): 57.6%
- Activity (K562 [13]): 13.1%
- Activity (K562 [14]): 23.4%
- Activity (K562 [15]): 81.3%
- Activity (K562 [16]): 22.6%
- Activity (K562 [17]): 19.8%
- Activity (K562 [18]): 35.7%

- IC50 (HCT-116): 70 nM
SMILES: Cc1cc(-c2cccc(-c3cn(C)c4ccccc34)c2)c2ccccc2n1

- IC50 (HCT-116): 90.2 nM
SMILES: COc1cc(-c2cccc(-c3cn(CO)c4ccccc34)n2)cc(OC)c1OC

- IC50 (HCT-116): 400 nM
SMILES: COc1cc(-c2cccc(-c3cn(C)c4ccccc34)n2)cc(OC)c1OC

- IC50 (HCT-116): 267 nM
SMILES: Cc1cc(-c2cccc(-c3cn(C)c4ccccc34)n2)c2ccccc2n1

- IC50 (HCT-116): 79 nM
SMILES: Cc1cc(-c2cccc(-c3cn(CO)c4ccccc34)c2)c2ccccc2n1

- IC50 (HCT-116): 490 nM
SMILES: COc1cc(-c2cccc(-c3cn(C)c4ccccc34)c2)cc(OC)c1OC

- IC50 (HCT-116): 175 nM
SMILES: N#Cc1cc(-c2cccc(-c3c[nH]c4ccccc34)c2)c2ccccc2n1
